# pEC50, pIC50: −log10 of the molar value.
# Columns and labels:
# [1] = Fold increase ratio of HIV-1M184V to HIV-1XXBRU; assay type: functional
# Procedure, shortened: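 PHA-stimulated PBM cells were infected for 1 h with the molecular clones HIV-1 xxBru (wild type) or HIV-1 M184Vpitt, then cultured 5 days with 10-fold serial dilutions. EC50 came from supernatant RT activity by the median effect method, and the ratio was taken as mutant EC50 over wild-type EC50.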
# [2] = Activity against Lamivudine-resistant virus (HIV-1M184V) in human PBM cells, expressed as EC90; assay type: functional; details: PBMC
# Procedure, shortened: (§1)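 PHA-stimulated (2-3 days) human PBM cells from seronegative donors, bulk-infected 1 h with molecular clones HIV-1 xxBru or M184V (100 TCID50/1 × 10⁷ cells in flask, or 200 TCID50/6 × 10⁵ cells/well in 24-well plate), then added to 10-fold serial compound dilutions. RPMI-1640 with IL-2 and DEAE-dextran; 5 days, 37 °C, 5% CO₂. Supernatant RT activity read out; EC50/EC90 by median effect method.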
# [3] = Activity against Lamivudine-resistant virus (HIV-1M184V) in human PBM cells, expressed as EC50; assay type: functional, cell-based; procedure, shortened: as §1
# [4] = Activity against wild-type virus (HIV-1XXBRU) in human PBM cells, expressed as EC50
# [5] = Cytotoxicity determined in uninfected PHA-stimulated human PBM cells (PBMCs), expressed as IC50; assay type: functional, cell-based; details: PBMC
# Procedure, shortened: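 Uninfected PHA-stimulated PBM cells from seronegative donors, isolated by single-step Ficoll-Hypaque, were seeded at 5 × 10⁴ cells/well with 10-fold serial drug dilutions. After 5 days at 37 °C in 5% CO2, MTT dye was added overnight, formazan solubilized 5 h, and absorbance read at 570 nm.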
# [6] = test system: Vero; test: Cytotoxicity determined in (african green monkey kidney) Vero cells, expressed as IC50; assay type: functional, cell-based; details: Chlorocebus sabaeus
# Procedure, shortened: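 Vero cells were seeded in log phase at 5 × 10³ cells/well with 10-fold serial drug dilutions and incubated 3 days at 37 °C in 5% CO2. Viability was read by MTT: overnight dye incubation, 5 h solubilization, absorbance at 570 nm.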
# [7] = test system: CCRF-CEM; test: Cytotoxicity determined in (T-lymphoblastoid cell line) CEM cells, expressed as IC50; assay type: functional, cell-based; details: Homo sapiens
# Procedure, shortened: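 CEM T-lymphoblastoid cells were seeded in log phase at 2.5 × 10³ cells/well with 10-fold serial drug dilutions and incubated 4 days at 37 °C in 5% CO2. Viability was read as MTT reduction: dye added overnight, formazan solubilized 5 h, absorbance at 570 nm.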
# [8] = Half life determined at pH 2 buffer solution; assay type: ADME
# Procedure, shortened: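 Nucleosides were held in pH 2 buffer and followed by TLC every 10 min for the first 3 h, then up to 6 h, to estimate half-life.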
Compound,FI [1],EC90 [2] [µM],pEC50 [3],pEC50 [4],pIC50 [5],pIC50 [6],pIC50 [7],half-life [8] [h]
Cc1cn([C@H]2C[C@H](N=[N+]=[N-])[C@@H](CO)O2)c(=O)[nH]c1=O [ZIDOVUDINE],0.3,0.025,8.52,8.00,,,,
O=c1nc(O)ccn1[C@H]1CC(F)(F)[C@H](CO)O1,,,,,< 4.00,< 4.00,< 4.00,
Cc1cn([C@H]2CC(F)(F)[C@H](CO)O2)c(=O)[nH]c1=O,,,,,< 4.00,< 4.00,< 4.00,
Nc1ccn([C@@H]2CC(F)(F)[C@H](CO)O2)c(=O)n1,,,,,< 4.00,< 4.00,< 4.00,
Cc1cn([C@H]2C=C(F)[C@H](CO)O2)c(=O)nc1O,,,,,< 4.00,< 4.00,< 4.00,
Nc1nc(=O)n([C@H]2CC(F)(F)[C@H](CO)O2)cc1F,,,,,< 4.00,< 4.00,< 4.00,
O=c1nc(O)ccn1[C@@H]1CC(F)(F)[C@H](CO)O1,,,,,< 4.00,< 4.00,< 4.00,
Nc1ccn([C@@H]2C=C(F)[C@H](CO)O2)c(=O)n1,104,15.7,5.62,7.64,4.06,< 4.00,< 4.00,48
OC[C@@H]1O[C@@H](n2cnc3c(O)ncnc32)CC1(F)F,,,,,< 4.00,< 4.00,< 4.00,
Nc1nc(=O)n([C@@H]2CC(F)(F)[C@H](CO)O2)cc1F,,,,,< 4.00,< 4.00,< 4.00,
Cc1cn([C@@H]2C=C(F)[C@H](CO)O2)c(=O)nc1O,,,,,< 4.00,< 4.00,< 4.00,
Nc1nc(=O)n([C@H]2C=C(F)[C@H](CO)O2)cc1F,,,,,< 4.00,< 4.00,< 4.00,
OC[C@H]1O[C@@H](n2cnc3c(O)ncnc32)C=C1F,,,,,< 4.00,< 4.00,< 4.00,
Nc1ncnc2c1ncn2[C@@H]1CC(F)(F)[C@H](CO)O1,,,,,< 4.00,< 4.00,< 4.00,
Nc1ccn([C@@H]2CC[C@H](CO)O2)c(=O)n1,17,28.2,5.54,6.77,,,,1
Nc1nc(O)c2ncn([C@H]3C=C(F)[C@H](CO)O3)c2n1,,,,,< 4.00,< 4.00,< 4.00,
Nc1nc(O)c2ncn([C@@H]3CC(F)(F)[C@H](CO)O3)c2n1,,,,,< 4.00,< 4.00,< 4.00,
Nc1ccn([C@@H]2CS[C@H](CO)O2)c(=O)n1 [LAMIVUDINE],> 2860,> 100,< 4.00,7.46,,,,
Cc1cn([C@@H]2CC(F)(F)[C@H](CO)O2)c(=O)nc1O,,,,,< 4.00,< 4.00,< 4.00,
Nc1nc(O)c2ncn([C@@H]3C=C(F)[C@H](CO)O3)c2n1,,,,,4.76,4.44,4.23,
Nc1ccn([C@H]2CC(F)(F)[C@H](CO)O2)c(=O)n1,,,,,< 4.00,< 4.00,< 4.00,
Nc1ncnc2c1ncn2[C@H]1C=C(F)[C@H](CO)O1,,,,,< 4.00,< 4.00,< 4.00,
O=c1nc(O)ccn1[C@@H]1C=C(F)[C@H](CO)O1,,,,,< 4.00,< 4.00,4.52,
O=c1ccn([C@H]2C=C(F)[C@H](CO)O2)c(=O)[nH]1,,,,,< 4.00,< 4.00,< 4.00,
OC[C@@H]1O[C@H](n2cnc3c(O)ncnc32)CC1(F)F,,,,,< 4.00,< 4.00,< 4.00,
Nc1nc(=O)n([C@@H]2C=C(F)[C@H](CO)O2)cc1F,1210,67.4,4.96,8.05,< 4.00,< 4.00,< 4.00,
Nc1ncnc2c1ncn2[C@@H]1C=C(F)[C@H](CO)O1,,,,,< 4.00,< 4.00,< 4.00,
Nc1nc(O)c2ncn([C@H]3CC(F)(F)[C@H](CO)O3)c2n1,,,,,< 4.00,< 4.00,< 4.00,
Nc1ncnc2c1ncn2[C@H]1CC(F)(F)[C@H](CO)O1,,,,,< 4.00,< 4.00,< 4.00,
Nc1ccn([C@H]2C=C(F)[C@H](CO)O2)c(=O)n1,,,,,< 4.00,< 4.00,< 4.00,

# Reference: ChEMBL document CHEMBL1136794, “l-2',3'-Didehydro-2',3'-dideoxy-3'-fluoronucleosides: synthesis, anti-HIV activity, chemical and enzymatic stability, and mechanism of resistance” (J Med Chem, 2003)
